We go through five molecules from ChEMBL document CHEMBL3797186, “Single Residue Substitutions That Confer Voltage-Gated Sodium Ion Channel Subtype Selectivity in the NaV1.7 Inhibitory Peptide GpTx-1” (J Med Chem, 2016).

Positions of bridges follow the written chain, without caps; N, C: chain ends. Non-standard residues stand in square brackets, D forms with d. Residues, ends and D or L forms follow the SMILES beside them. Ala(indol-2-yl) = N[C@@H](Cc1cc2ccccc2[nH]1)C(=O)O; 1Nal = N[C@@H](Cc1cccc2ccccc12)C(=O)O; 2Pal = N[C@@H](Cc1ccccn1)C(=O)O

Format in all cases: cell-based
In assay [1] the target is T1, Sodium channel protein type 5 subunit alpha (Homo sapiens, UniProt Q14524). Kind of assay: Inhibition of human Nav1.5 expressed in HEK293 cells by whole cell patch clamp electrophysiology method. In outline: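 Stable HEK293 line expressing human NaV1.5, recorded on the PatchXpress 7000A. Percent inhibition versus concentration was pooled from at least 10 cells, with two to three points per concentration. The pooled set was fitted with a four-parameter Hill equation to give a single IC50 curve.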

The target in assay [2] is T2, Sodium channel protein type 9 subunit alpha (Homo sapiens, UniProt Q15858). Nature of the assay: Inhibition of human Nav1.7 expressed in HEK293 cells by whole cell patch clamp electrophysiology method. In general terms: Patch clamp records ionic current or voltage across a cell membrane.
Assay [3] addresses T1, Sodium channel protein type 5 subunit alpha. Nature of the assay: Inhibition of human Nav1.5 expressed in HEK293 cells assessed as inward peak current by ion-works quattro patch clamp electrophysiology method. In outline: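 Stable HEK293 line expressing human NaV1.5, recorded by population patch clamp on the IonWorks Quattro.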
Assay [4] concerns the target T2, Sodium channel protein type 9 subunit alpha. Kind of assay: Inhibition of human Nav1.7 expressed in HEK293 cells assessed as inward peak current by ion-works quattro patch clamp electrophysiology method.

By IC50 is commonly meant the concentration at which inhibition is half-maximal.

T2 sequence (Q15858 whole entry): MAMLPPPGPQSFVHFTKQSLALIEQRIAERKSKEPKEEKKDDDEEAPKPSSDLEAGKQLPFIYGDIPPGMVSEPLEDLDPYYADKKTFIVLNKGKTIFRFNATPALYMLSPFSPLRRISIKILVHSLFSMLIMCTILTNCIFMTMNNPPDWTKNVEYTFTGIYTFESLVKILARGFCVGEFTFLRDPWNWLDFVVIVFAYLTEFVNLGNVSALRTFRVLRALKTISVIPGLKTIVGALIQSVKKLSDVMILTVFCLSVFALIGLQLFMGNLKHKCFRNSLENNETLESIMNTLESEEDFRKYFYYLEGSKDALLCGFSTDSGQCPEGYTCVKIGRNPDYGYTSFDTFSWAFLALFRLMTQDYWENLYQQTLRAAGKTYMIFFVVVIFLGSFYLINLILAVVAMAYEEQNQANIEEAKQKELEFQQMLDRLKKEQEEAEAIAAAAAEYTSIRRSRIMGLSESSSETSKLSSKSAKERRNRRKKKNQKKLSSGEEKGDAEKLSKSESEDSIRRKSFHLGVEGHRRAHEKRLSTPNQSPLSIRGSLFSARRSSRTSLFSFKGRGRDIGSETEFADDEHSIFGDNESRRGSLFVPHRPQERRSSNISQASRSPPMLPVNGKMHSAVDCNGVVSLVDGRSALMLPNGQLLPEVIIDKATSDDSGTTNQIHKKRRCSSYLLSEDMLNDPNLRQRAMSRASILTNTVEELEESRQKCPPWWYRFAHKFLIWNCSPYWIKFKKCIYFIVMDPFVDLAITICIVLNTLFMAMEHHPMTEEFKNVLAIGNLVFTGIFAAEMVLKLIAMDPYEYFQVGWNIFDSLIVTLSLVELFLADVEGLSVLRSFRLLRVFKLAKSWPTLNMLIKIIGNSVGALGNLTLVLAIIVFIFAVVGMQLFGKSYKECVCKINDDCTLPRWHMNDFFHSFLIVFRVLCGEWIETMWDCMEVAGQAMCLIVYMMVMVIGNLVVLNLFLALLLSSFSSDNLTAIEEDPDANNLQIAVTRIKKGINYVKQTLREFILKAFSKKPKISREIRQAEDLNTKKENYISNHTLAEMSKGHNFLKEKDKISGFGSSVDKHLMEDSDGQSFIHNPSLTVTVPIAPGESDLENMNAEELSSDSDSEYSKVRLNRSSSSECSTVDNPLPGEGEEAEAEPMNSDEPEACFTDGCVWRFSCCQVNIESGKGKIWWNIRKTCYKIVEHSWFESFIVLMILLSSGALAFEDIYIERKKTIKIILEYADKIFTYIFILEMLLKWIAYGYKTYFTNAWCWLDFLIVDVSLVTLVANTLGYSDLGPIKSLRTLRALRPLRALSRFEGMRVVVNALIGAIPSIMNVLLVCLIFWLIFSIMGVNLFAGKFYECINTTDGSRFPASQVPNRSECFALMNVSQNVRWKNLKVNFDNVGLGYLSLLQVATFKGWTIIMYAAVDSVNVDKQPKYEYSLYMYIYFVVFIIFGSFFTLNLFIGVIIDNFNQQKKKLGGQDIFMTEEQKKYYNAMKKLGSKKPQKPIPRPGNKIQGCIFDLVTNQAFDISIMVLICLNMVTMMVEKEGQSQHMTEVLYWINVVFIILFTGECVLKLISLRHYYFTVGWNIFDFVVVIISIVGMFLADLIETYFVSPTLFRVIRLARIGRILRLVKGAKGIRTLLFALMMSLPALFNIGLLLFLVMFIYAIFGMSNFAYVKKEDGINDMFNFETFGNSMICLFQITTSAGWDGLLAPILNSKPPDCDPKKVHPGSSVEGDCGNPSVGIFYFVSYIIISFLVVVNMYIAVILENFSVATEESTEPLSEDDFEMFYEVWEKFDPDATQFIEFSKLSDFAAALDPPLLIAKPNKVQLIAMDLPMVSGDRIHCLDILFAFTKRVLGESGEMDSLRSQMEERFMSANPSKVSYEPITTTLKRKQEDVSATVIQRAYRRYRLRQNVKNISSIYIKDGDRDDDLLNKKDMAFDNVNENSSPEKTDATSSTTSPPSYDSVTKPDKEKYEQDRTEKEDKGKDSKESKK
T1 sequence (Q14524 whole entry): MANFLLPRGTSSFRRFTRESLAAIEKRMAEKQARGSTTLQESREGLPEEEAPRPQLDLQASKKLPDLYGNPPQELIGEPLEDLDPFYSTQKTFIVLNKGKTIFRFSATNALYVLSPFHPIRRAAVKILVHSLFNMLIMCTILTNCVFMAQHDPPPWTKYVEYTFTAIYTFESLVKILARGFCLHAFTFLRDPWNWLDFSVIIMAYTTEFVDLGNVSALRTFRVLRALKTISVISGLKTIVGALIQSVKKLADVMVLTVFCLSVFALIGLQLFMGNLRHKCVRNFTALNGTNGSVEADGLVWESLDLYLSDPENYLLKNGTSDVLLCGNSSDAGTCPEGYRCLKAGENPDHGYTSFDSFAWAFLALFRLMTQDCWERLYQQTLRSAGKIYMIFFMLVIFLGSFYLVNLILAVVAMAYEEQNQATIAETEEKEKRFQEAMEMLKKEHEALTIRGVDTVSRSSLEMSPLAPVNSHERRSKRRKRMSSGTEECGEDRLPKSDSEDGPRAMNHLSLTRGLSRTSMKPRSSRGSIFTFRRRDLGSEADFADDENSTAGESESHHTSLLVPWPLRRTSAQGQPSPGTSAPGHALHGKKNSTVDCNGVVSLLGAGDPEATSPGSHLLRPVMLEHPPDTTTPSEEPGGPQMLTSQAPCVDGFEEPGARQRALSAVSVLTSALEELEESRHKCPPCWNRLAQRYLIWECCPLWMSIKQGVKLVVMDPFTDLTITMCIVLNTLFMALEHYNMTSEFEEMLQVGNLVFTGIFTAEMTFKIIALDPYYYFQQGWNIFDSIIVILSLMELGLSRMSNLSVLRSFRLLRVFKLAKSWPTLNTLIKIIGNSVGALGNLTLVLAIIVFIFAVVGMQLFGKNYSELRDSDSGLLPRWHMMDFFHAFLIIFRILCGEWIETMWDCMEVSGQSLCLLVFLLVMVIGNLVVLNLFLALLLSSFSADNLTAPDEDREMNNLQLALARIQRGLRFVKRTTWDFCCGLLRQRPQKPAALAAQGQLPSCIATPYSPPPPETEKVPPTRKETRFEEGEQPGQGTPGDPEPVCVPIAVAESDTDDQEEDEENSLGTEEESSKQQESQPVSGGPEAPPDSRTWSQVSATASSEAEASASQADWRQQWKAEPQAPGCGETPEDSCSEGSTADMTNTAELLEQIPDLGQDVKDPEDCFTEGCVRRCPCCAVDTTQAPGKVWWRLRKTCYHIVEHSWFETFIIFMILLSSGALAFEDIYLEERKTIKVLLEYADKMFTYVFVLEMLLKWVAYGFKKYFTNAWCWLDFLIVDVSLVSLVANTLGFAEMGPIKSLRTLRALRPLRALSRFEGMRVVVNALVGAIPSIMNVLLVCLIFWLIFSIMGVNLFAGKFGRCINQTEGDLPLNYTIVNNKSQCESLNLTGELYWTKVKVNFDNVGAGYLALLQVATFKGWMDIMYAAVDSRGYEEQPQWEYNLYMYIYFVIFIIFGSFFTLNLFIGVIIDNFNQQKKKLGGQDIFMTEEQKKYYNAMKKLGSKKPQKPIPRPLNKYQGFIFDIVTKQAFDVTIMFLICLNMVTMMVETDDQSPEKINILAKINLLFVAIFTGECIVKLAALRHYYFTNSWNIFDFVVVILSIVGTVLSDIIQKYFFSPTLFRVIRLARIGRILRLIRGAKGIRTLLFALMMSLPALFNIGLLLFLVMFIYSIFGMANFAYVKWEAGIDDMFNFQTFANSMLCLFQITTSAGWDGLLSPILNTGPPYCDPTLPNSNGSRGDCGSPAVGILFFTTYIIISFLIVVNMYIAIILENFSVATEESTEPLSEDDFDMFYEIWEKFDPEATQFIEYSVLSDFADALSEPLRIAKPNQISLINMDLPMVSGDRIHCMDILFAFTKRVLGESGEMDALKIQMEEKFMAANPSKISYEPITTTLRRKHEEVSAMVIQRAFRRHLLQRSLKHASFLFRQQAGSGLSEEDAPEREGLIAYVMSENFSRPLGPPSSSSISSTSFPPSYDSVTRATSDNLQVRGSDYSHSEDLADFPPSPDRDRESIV

For `CC[C@H](C)[C@@H]1NC(=O)[C@@H]2CSSC[C@@H]3NC(=O)[C@H](C(C)C)NC(=O)[C@H](CC(C)C)NC(=O)[C@H](CC(N)=O)NC(=O)[C@@H]4CCCN4C(=O)[C@H](CCCNC(=N)N)NC(=O)[C@H](CSSC[C@H](NC(=O)[C@@H](N)CC(=O)O)C(=O)N[C@@H](CC(C)C)C(=O)NCC(=O)N[C@@H](Cc4ccccc4)C(=O)N[C@@H](CCSC)C(=O)N[C@@H](CCCNC(=N)N)C(=O)N[C@@H](CCCCN)C(=O)N2)NC(=O)[C@H](CSSC[C@@H](C(=O)N[C@@H](CCCCN)C(=O)N[C@@H](Cc2ccc(O)cc2)C(=O)N[C@H](C(=O)N[C@@H](Cc2cccc4ccccc24)C(N)=O)C(C)C)NC(=O)[C@H](Cc2c[nH]c4ccccc24)NC(=O)[C@H](CCCCN)NC(=O)[C@H](Cc2cnc[nH]2)NC(=O)[C@H]([C@@H](C)O)NC(=O)[C@H](CCCNC(=N)N)NC(=O)[C@H](CO)NC3=O)NC(=O)[C@H](CCCCN)NC(=O)[C@H](CC(=O)O)NC(=O)[C@H](CC(N)=O)NC(=O)[C@H](CC(=O)O)NC(=O)[C@@H]2CCCN2C1=O` (H-DCLGFMRKCIPDNDKCCRPNLVCSRTHKWCKYV[1Nal]-NH2; disulfide 2-17, 9-23, 16-30), the half-inhibitory concentration (IC50) in assay [1] is 1800 nM; in assay [2], 5 nM; in assay [3], over 5000 nM; in assay [4] it was 40 nM.
The corresponding values for `CC[C@H](C)[C@@H]1NC(=O)[C@@H]2CSSC[C@@H]3NC(=O)[C@H](Cc4c[nH]c5ccccc45)NC(=O)[C@H](CC(C)C)NC(=O)[C@H](CC(N)=O)NC(=O)[C@@H]4CCCN4C(=O)[C@H](CCCNC(=N)N)NC(=O)[C@H](CSSC[C@H](NC(=O)[C@@H](N)CC(=O)O)C(=O)N[C@@H](CC(C)C)C(=O)NCC(=O)N[C@@H](Cc4ccccc4)C(=O)N[C@@H](CCSC)C(=O)N[C@@H](CCCNC(=N)N)C(=O)N[C@@H](CCCCN)C(=O)N2)NC(=O)[C@H](CSSC[C@@H](C(=O)N[C@@H](CCCCN)C(=O)N[C@@H](Cc2ccc(O)cc2)C(=O)N[C@H](C(=O)N[C@@H](Cc2ccccc2)C(N)=O)C(C)C)NC(=O)[C@H](Cc2c[nH]c4ccccc24)NC(=O)[C@H](CCCCN)NC(=O)[C@H](Cc2cnc[nH]2)NC(=O)[C@H]([C@@H](C)O)NC(=O)[C@H](CCCNC(=N)N)NC(=O)[C@H](CO)NC3=O)NC(=O)[C@H](CCCCN)NC(=O)[C@H](CC(=O)O)NC(=O)[C@H](CC(N)=O)NC(=O)[C@H](CC(=O)O)NC(=O)[C@@H]2CCCN2C1=O` (H-DCLGFMRKCIPDNDKCCRPNLWCSRTHKWCKYVF-NH2; disulfide 2-17, 9-23, 16-30) are 3200 nM, 42 nM, over 5000 nM and 60 nM.
Regarding `CC[C@H](C)[C@@H]1NC(=O)[C@@H]2CSSC[C@@H]3NC(=O)[C@H](C(C)C)NC(=O)[C@H](CC(C)C)NC(=O)[C@H](CC(N)=O)NC(=O)[C@@H]4CCCN4C(=O)[C@H](Cc4ccccn4)NC(=O)[C@H](CSSC[C@H](NC(=O)[C@@H](N)CC(=O)O)C(=O)N[C@@H](CC(C)C)C(=O)NCC(=O)N[C@@H](Cc4ccccc4)C(=O)N[C@@H](CCSC)C(=O)N[C@@H](CCCNC(=N)N)C(=O)N[C@@H](CCCCN)C(=O)N2)NC(=O)[C@H](CSSC[C@@H](C(=O)N[C@@H](CCCCN)C(=O)N[C@@H](Cc2ccc(O)cc2)C(=O)N[C@H](C(=O)N[C@@H](Cc2ccccc2)C(N)=O)C(C)C)NC(=O)[C@H](Cc2c[nH]c4ccccc24)NC(=O)[C@H](CCCCN)NC(=O)[C@H](Cc2cnc[nH]2)NC(=O)[C@H]([C@@H](C)O)NC(=O)[C@H](CCCNC(=N)N)NC(=O)[C@H](CO)NC3=O)NC(=O)[C@H](CCCCN)NC(=O)[C@H](CC(=O)O)NC(=O)[C@H](CC(N)=O)NC(=O)[C@H](CC(=O)O)NC(=O)[C@@H]2CCCN2C1=O` (H-DCLGFMRKCIPDNDKCC[2Pal]PNLVCSRTHKWCKYVF-NH2; disulfide 2-17, 9-23, 16-30), the IC50 was 13100 nM in assay [1], 4 nM in assay [2], over 5000 nM in assay [3] and 300 nM in assay [4].
The corresponding values for `CC[C@H](C)[C@@H]1NC(=O)[C@@H]2CSSC[C@@H]3NC(=O)[C@H](C(C)C)NC(=O)[C@H](CC(C)C)NC(=O)[C@H](CC(N)=O)NC(=O)[C@@H]4CCCN4C(=O)[C@H](Cc4cc5ccccc5[nH]4)NC(=O)[C@H](CSSC[C@H](NC(=O)[C@@H](N)CC(=O)O)C(=O)N[C@@H](CC(C)C)C(=O)NCC(=O)N[C@@H](Cc4ccccc4)C(=O)N[C@@H](CCSC)C(=O)N[C@@H](CCCNC(=N)N)C(=O)N[C@@H](CCCCN)C(=O)N2)NC(=O)[C@H](CSSC[C@@H](C(=O)N[C@@H](CCCCN)C(=O)N[C@@H](Cc2ccc(O)cc2)C(=O)N[C@H](C(=O)N[C@@H](Cc2ccccc2)C(N)=O)C(C)C)NC(=O)[C@H](Cc2c[nH]c4ccccc24)NC(=O)[C@H](CCCCN)NC(=O)[C@H](Cc2cnc[nH]2)NC(=O)[C@H]([C@@H](C)O)NC(=O)[C@H](CCCNC(=N)N)NC(=O)[C@H](CO)NC3=O)NC(=O)[C@H](CCCCN)NC(=O)[C@H](CC(=O)O)NC(=O)[C@H](CC(N)=O)NC(=O)[C@H](CC(=O)O)NC(=O)[C@@H]2CCCN2C1=O` (H-DCLGFMRKCIPDNDKCC[Ala(indol-2-yl)]PNLVCSRTHKWCKYVF-NH2; disulfide 2-17, 9-23, 16-30) are over 10000 nM, 18 nM, over 5000 nM and 180 nM.
Consider `CSCC[C@@H]1NC(=O)[C@H](Cc2ccccc2)NC(=O)CNC(=O)[C@H](CC(C)C)NC(=O)[C@@H](NC(=O)[C@@H](N)CC(=O)O)CSSC[C@@H]2NC(=O)[C@@H]3CSSC[C@@H](C(=O)N[C@@H](CCCCN)C(=O)N[C@@H](Cc4ccc(O)cc4)C(=O)N[C@H](C(=O)N[C@@H](Cc4ccccc4)C(N)=O)C(C)C)NC(=O)[C@H](Cc4c[nH]c5ccccc45)NC(=O)[C@H](CCCCN)NC(=O)[C@H](Cc4cnc[nH]4)NC(=O)[C@H]([C@@H](C)O)NC(=O)[C@H](CCCNC(=N)N)NC(=O)[C@H](CO)NC(=O)[C@H](CSSC[C@H](NC(=O)[C@H](CCCCN)NC(=O)[C@H](CCCNC(=N)N)NC1=O)C(=O)N[C@@H](CC(N)=O)C(=O)N1CCC[C@H]1C(=O)N[C@@H](CC(=O)O)C(=O)N[C@@H](CC(N)=O)C(=O)N[C@@H](CC(=O)O)C(=O)N[C@@H](CCCCN)C(=O)N3)NC(=O)[C@H](C(C)C)NC(=O)[C@H](CC(C)C)NC(=O)[C@H](CC(N)=O)NC(=O)[C@@H]1CCCN1C(=O)[C@H](CCCNC(=N)N)NC2=O` (H-DCLGFMRKCNPDNDKCCRPNLVCSRTHKWCKYVF-NH2; disulfide 2-17, 9-23, 16-30), for which the IC50 in assay [1] was over 10000 nM; in assay [2], 1.9 nM; in assay [3], over 5000 nM; in assay [4], 330 nM.
